# The list is not random: actives were taken first. Their share in the collection is about 1.8%.
# TLR9-MyD88 block – inhibitors of human TLR9-MyD88 binding; Q9NR96+Q99836; CHO BLA complementation TLR9-MyD88, CCF4 FRET ratio; 340,000 compounds, 0.21% hits; inhibition, % at 4.98 µM;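 active = inhibition above the mean over all tested compounds plus 3 SD, cut at about 21% in these data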;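 also: 0% = DMSO only wells and 100% = clavulanate BLA inhibitor control wells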
# MC4R ag barr – human MC4R agonism via beta-arrestin | P32245 | U2OS MC4R beta-arrestin complementation, luminescence; percent of melanotan II response, DMSO zero | activation, % at 8.9 µM | 360,000 compounds, 0.98% hits | AID 540308;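 active = activation above a per-plate cutoff, the mean activation of sample wells on that plate plus 3 SD, cut at about 8% in these data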
# NOD2-RIPK2 inh – blocks binding of human NOD2 to RIPK2 | O43353 | CHO BLA complementation NOD2-RIPK2, CCF4 ratio | inhibition, % at 4.98 µM | 360,000 compounds, 0.38% hits | AID 624267; in the data active = inhibition above about 21%;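 also: 0% = vehicle only and 100% = reference blocker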
# TLR4 MyD88 comp – TLR4-MyD88 interaction inhibition in cells; HeLa CL3-4 TLR4/MyD88 BLA complementation, FRET ratio; inhibition, % at 8.4 µM; 200,000 compounds, 0.18% hits; in the data active = inhibition above about 25%;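 also: 0% = vehicle and 100% = reference inhibitor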
# MC4R antagonist – blocks human MC4R cAMP signaling; P32245; MC4R-expressing cells, MTII-stimulated cAMP, LANCE TR-FRET; inhibition, % at 6.5 µM; 360,000 compounds, 0.48% hits; AID 540295;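 active = inhibition above its plate's cutoff, the mean of tested wells on that plate plus 3 SD, cut at about 29% in these data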;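 also: 0% = Melanotan II alone and 100% = Melanotan II plus saturating MCL0020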
#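 System – human MC4R-expressing U2OS cells · Also added – Melanotan II · Dosing – one concentration, 6.5 µM nominal · Timing – 30-min compound, 1-h challenge, 1-h detection, room temperature · Measured by – Eu-cAMP/anti-cAMP TR-FRET, emission 671 nm · Replicates – singlicate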
# MC4R barr ag – human MC4R beta-arrestin agonism confirmation | shares compounds with MC4R ag barr | U2OS MC4R beta-arrestin recruitment, luminescence; scaled DMSO 0%, Melanotan II 100% | activation, % at 8.9 µM | 2,400 compounds, 31% hits;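 active = mean activation across replicates above the hit cutoff set in the earlier primary screen, cut at about 8% in these data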
# MOR DOR agonist – OPRM1-OPRD1 heterodimer agonism counter-screen; shares compounds with MC4R ag barr; U2OS PathHunter beta-arrestin, beta-gal luminescence; percent of deltorphin B response, DMSO zero; activation, % at 9.2 µM; 2,400 compounds, 5.8% hits; AID 602194;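 active = mean activation across replicates exceeds the hit threshold derived in the earlier primary screen, cut at about 18% in these data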;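 also: 100% = deltorphin B at 0.9 µM final and 0% = DMSO alone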
# Target sequence (P35372 whole entry, looked up): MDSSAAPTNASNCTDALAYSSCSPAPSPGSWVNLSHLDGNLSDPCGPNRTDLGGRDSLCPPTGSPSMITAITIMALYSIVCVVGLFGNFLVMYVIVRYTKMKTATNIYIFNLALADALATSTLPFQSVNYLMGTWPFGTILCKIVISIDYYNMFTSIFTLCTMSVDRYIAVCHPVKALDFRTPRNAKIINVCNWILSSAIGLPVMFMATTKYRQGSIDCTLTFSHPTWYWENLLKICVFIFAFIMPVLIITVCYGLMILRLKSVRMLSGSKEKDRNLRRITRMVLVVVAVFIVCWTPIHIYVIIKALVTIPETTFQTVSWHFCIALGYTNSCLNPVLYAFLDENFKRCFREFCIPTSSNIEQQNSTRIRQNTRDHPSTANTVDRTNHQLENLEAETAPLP
# Target sequence (P41143 whole entry, looked up): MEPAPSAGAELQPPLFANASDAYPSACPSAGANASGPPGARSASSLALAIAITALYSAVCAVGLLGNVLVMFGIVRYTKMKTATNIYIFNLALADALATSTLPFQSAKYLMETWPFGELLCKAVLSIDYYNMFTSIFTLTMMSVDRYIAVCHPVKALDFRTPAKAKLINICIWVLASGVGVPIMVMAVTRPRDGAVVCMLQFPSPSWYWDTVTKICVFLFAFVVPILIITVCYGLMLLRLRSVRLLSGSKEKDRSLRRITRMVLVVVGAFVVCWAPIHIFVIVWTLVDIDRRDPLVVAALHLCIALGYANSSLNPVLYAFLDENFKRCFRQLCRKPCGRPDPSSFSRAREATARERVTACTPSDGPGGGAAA
# Numbers without * were called inactive; · = not tested or not shown.
SMILES,TLR9-MyD88 block,MC4R ag barr,NOD2-RIPK2 inh,TLR4 MyD88 comp,MC4R antagonist,MC4R barr ag,MOR DOR agonist
S=C(Nc1cc(Cl)cc(Cl)c1)NC1CCN(Cc2ccccc2)CC1,0,13*,10,·,5,8,22*
CN1CCN(S(=O)(=O)c2cccc(C(=O)Nc3cc(C(F)(F)F)ccc3N3CCCC3)c2)CC1,-6,0,4,·,10,·,·
Cc1ccc(C)c(NC(=O)Cc2csc(-c3ccccc3)n2)c1,15,1,-8,5,6,·,·
Cn1c(SCC(=O)Nc2cc(Cl)cc(Cl)c2)nnc1-c1ccc2nonc2c1,·,36*,-4,·,-6,8,8
CCCCCc1c2c(cc(O)c1C(=O)O)OC(=O)c1c(cc(OC)cc1C(=O)CCCC)O2,2,11*,-18,1,24,4,3
O=C1C2CCCN2C(=S)N1c1ccc(Cl)cc1 (centres undefined),7,1,2,·,3,·,·
CCCC(=O)NC(=S)Nc1cccc(NC(=O)c2ccccc2)c1,-4,1,1,-8,0,·,·
C=CCn1c(CCCOc2ccc(Cl)cc2Cl)nnc1SCC(=O)Nc1nccs1,-2,9.7*,1,-3,-6,1,6
O=C1c2ccc([N+](=O)[O-])cc2C(=O)N1c1ccc(Cl)cn1,-22,-1,-7,10,-3,·,·
Cc1cccc2cc3c(N)c(C(=O)Nc4ccc(N5CCOCC5)cc4)sc3nc12,3,-2,3,15,-6,·,·
COc1ccc(C2C=C(C)Nc3ncnn32)cc1 (centres undefined),-1,-2,-23,·,20,·,·
NC(=O)Nc1ccc(C(=O)OCC(=O)N2CCc3ccccc3C2)cc1,0,-2,4,·,1,·,·
COc1ccccc1NC(=O)COC(=O)c1cc(C)oc1C,-6,1,-7,·,5,·,·
Cc1ccccc1N(C(=O)c1snc(C(N)=O)c1N)C(C(=O)NCC1CCCO1)c1ccc(F)cc1 (centres undefined),2,1,4,·,7,·,·
CCSc1nnc(-c2ccc(Cl)cc2)c2ccccc12,1,19*,-22,-18,2,-2,3
CC(/C=C/C=C/c1ccccc1)=N/NC(=O)CNc1ccc(C)cc1,9,14*,4,7,-18,1,3
Cc1c(C(=O)Nc2ccc(-c3nnc4n3CCCCC4)cc2)oc2c1ccc1ccccc12,0,11*,2,6,13,6,3
Cc1ccc(-c2nc3ccccc3s2)cc1NC(=O)c1cc(-n2cnnc2)ccc1Cl,-5,11*,-14,-8,14,0,3
Cc1cc(C)c2nc(-n3nc(C)cc3N)cc(C)c2c1,-8,15*,-1,-11,-8,2,3
O=S(=O)(c1cccnc1)N1CCn2cccc2C1c1ccccc1F (centres undefined),0,-3,-2,·,7,·,·
O=C(CNC(=O)c1ccccc1F)OCc1nc2ccccc2s1,3,0,0,-20,15,·,·
Cc1ccc(-c2csc3nc(C)n(N)c(=O)c23)o1,-2,-1,-10,11,-8,·,·
O=C(c1cc(COc2ccc3c(c2)CCCC3)on1)N1CCCC1,4,-3,-4,·,-2,·,·
Cc1cccc(Nc2nc(N)nc(CCl)n2)c1,2,5,-4,·,13,·,·
O=C(Nc1ccccc1Oc1ccccc1)c1cc([N+](=O)[O-])ccc1Cl,-1,14*,2,1,12,-1,6
SMILES,TLR9-MyD88 block,MC4R ag barr,NOD2-RIPK2 inh,TLR4 MyD88 comp,MC4R antagonist,MC4R barr ag,MOR DOR agonist
Cc1ccc(/C=N/NC(=O)c2ccccc2OCc2cccc(Br)c2)o1,·,0,0,4,4,·,·
Cc1c(CCOC(=O)c2ccc(Cl)cc2Cl)sc[n+]1CC(=O)c1ccc(Br)cc1,-5,28*,6,·,8,23*,23*
O=C(COC(=O)c1ccccc1O)NCCC1=CCCCC1,-11,3,-9,-2,10,·,·
C=CC[C@H](CC(=O)N[C@H](CO)Cc1ccccc1)C(=O)N[C@H](COC(=O)[C@H](CC=C)CC(=O)OC(C)(C)C)Cc1c[nH]c2ccccc12,-6,22*,12,·,8,1,3
CN(C(=O)COC(=O)c1ccccc1Cc1ccccc1)C1CCS(=O)(=O)C1 (centres undefined),5,-1,4,·,4,·,·
CCOC(=O)Cc1csc(NC(=O)c2sc3nc4ccc(C)cc4cc3c2N)n1,-6,19*,-8,19,-5,2,4
COc1ccc(NC(=O)COC(=O)c2cc(C)oc2C)c([N+](=O)[O-])c1,6,23*,-10,·,8,3,11
CCOC1(c2ccccc2)CC1C(=O)N/N=C/c1cccc([N+](=O)[O-])c1 (centres undefined),8,1,0,·,15,·,·
COc1cccc(NCc2cc3c(C(C)(C)C)nn(-c4ccccc4)c3[nH]c2=O)c1,9,13*,-12,8,4,0,7
O=C(NCc1ccco1)c1cc(-c2ccc3c(c2)OCO3)on1,-3,12*,-2,-1,4,6,5
O=C(OCc1cc(=O)n2c(n1)sc1ccccc12)c1ccc(O)cc1O,6,17*,-10,-3,-3,1,5
CC(C)=CCC/C(C)=C/C=N/NC(=O)c1ccc([N+](=O)[O-])cc1,6,15*,0,15,-2,-2,8
CCC(=O)OC1(C)C(=O)C2=COC(c3ccc(OC)cc3)=CC2=C(Br)C1=O (centres undefined),6,-1,-5,·,16,·,·
CCOC(=O)C1=C(O)/C(=C/c2ccc(OCC(=O)O)c(OCC)c2)SC1=Nc1ccc(OC)cc1,4,-2,-3,-6,-5,·,·
O=C(COc1ccccc1)NC(=S)Nc1ccc2c3c(cccc13)CC2,-4,14*,-6,-2,13,1,3
COc1ccc(/C=C2\SC(=S)N(CCC(=O)Nc3cccc(O)c3)C2=O)cc1,3,21*,1,·,-3,3,4
N#Cc1cc(O)c(-n2nnc3ccccc32)cc1C#N,0,4,2,6,22,·,·

# Assay outcomes as filed in PubChem BioAssay.
